Experimental data collected from several papers.
Lines come from different studies, so protocols differ.
Target: STE20-like serine/threonine-protein kinase (SLK, Homo sapiens, UniProt Q9H2G2)

CNC(=O)[C@@H]1CC[C@@H](n2c(-c3ccc4cnccc4c3)nc3ccc(C(=O)NCc4cccc(C(N)=O)c4)cc32)C1
remaining binding (binding, competition with immobilised ligand; 1 µM): 95%

C[C@@]1(Cc2ccc(C#N)cc2)C(=O)N(c2cc(Cl)cc(Cl)c2)c2ncc(C(=O)NC3(c4nc(C5CCC5)no4)CC3)n21
remaining binding (cell-free assay, competition with immobilised ligand; 1 µM): 100%

C[C@@H]1CCN(c2nccc(-c3cnn4ncccc34)n2)C1
remaining binding (binding; 1 µM): 87%

O=C(NCC1CCOCC1)c1n[nH]cc1NC(=O)c1c(F)cccc1F
remaining binding (binding, competition with immobilised ligand; 1 µM): 99%

NS(=O)(=O)c1cc(NC(=O)Cc2ccccc2)ccc1Oc1cccc(Cl)c1
remaining binding (cell-free assay, competition with immobilised ligand; 1 µM): 66%

C[C@@H](c1ccc(-n2cnc3c(N)ncnc32)cc1)N1CCc2nn(C)c(Cc3ccccc3)c2C1=O
remaining binding (binding, competition with immobilised ligand; 0.1 µM): 100%

CC(=O)N1CCC(c2ccc(C(=O)NC3=NCCN3)cc2C(F)(F)F)CC1
remaining binding (cell-free assay, competition with immobilised ligand; 1 µM): 94%

Cc1cnn2ncc(-c3ccnc(N(C)C)n3)c2c1
remaining binding (binding; 1 µM): 100%

O=C(NS(=O)(=O)c1ccc(NCC2CCOCC2)c([N+](=O)[O-])c1)c1ccc(N2CCN(Cc3ccc(C(F)(F)F)cc3-c3ccc(Cl)cc3)CC2)cc1Oc1cnc2[nH]ccc2c1
remaining binding (cell-free assay, competition with immobilised ligand; 1 µM): 100%

N[C@H]1CCN(c2nccc(-c3cnn4ncccc34)n2)C1
remaining binding (binding; 1 µM): 86%

CN([C@@H]1CCc2c(CC(=O)O)c3cc(S(C)(=O)=O)ccc3n2C1)S(=O)(=O)c1ccc(F)cc1
remaining binding (cell-free assay, competition with immobilised ligand; 1 µM): 100%

O=C(NCCCN1CCOCC1)c1ccc(Nc2nccc(-c3cc4ccccc4s3)n2)cc1
remaining binding (binding, competition with immobilised ligand; 1 µM): 38%

O=C(O)[C@H]1[C@H](Cn2nnc3ccccc3c2=O)CC[C@@H]1C(=O)c1ccc(OCCC2CCOCC2)cc1
remaining binding (cell-free assay, competition with immobilised ligand; 1 µM): 96%

O=C(c1ccc(Nc2ncc(Cl)c(-c3cc4ccccc4s3)n2)cc1)N1CCC(N2CCCC2)CC1
remaining binding (binding, competition with immobilised ligand; 1 µM): 1.7%

CN(C)c1nccc(-c2cnc3ncccn23)n1
remaining binding (binding; 1 µM): 100%

CCN1CCN(Cc2ccc(C(=O)Nc3ccc(C)c(Oc4ccc5c(c4)CC(=O)N5)c3)cc2C(F)(F)F)CC1
remaining binding (binding, competition with immobilised ligand; 1 µM): 76%

Nc1ncc2c(n1)-c1c([nH]c3ccc(C#CC4CC4)cc13)CCCC2
remaining binding (binding, competition with immobilised ligand; 1 µM): 100%

CN(c1nccc(-c2cnn3ncccc23)n1)C1CC1
remaining binding (binding; 1 µM): 100%

FC(F)(F)Oc1cccc(-c2cnc3ccc(-c4ccncc4)nn23)c1
remaining binding (binding, competition with immobilised ligand; 5 µM): 7.8%

CN(C)c1nccc(-c2cnn3ncccc23)n1
remaining binding (binding; 1 µM): 100%

O=C(c1ccc(Nc2nccc(-c3cc4ccccc4s3)n2)cc1)N1CCC(N2CCCC2)CC1
remaining binding (binding, competition with immobilised ligand; 1 µM): 13%
